“And” between values parts separate entries of the source, which are not always exact repeats. Equal values may be shown once. Where no end group is shown, it is not given here. The star is where a group is joined. Biotin = O=C1N[C@H]2[C@H](CS[C@H]2CCCCC(=O)*)N1
T1: TIR1-IAA7 (Arabidopsis thaliana, UniProt Q38825+Q570C0)
T1 sequence (Q570C0 1-594): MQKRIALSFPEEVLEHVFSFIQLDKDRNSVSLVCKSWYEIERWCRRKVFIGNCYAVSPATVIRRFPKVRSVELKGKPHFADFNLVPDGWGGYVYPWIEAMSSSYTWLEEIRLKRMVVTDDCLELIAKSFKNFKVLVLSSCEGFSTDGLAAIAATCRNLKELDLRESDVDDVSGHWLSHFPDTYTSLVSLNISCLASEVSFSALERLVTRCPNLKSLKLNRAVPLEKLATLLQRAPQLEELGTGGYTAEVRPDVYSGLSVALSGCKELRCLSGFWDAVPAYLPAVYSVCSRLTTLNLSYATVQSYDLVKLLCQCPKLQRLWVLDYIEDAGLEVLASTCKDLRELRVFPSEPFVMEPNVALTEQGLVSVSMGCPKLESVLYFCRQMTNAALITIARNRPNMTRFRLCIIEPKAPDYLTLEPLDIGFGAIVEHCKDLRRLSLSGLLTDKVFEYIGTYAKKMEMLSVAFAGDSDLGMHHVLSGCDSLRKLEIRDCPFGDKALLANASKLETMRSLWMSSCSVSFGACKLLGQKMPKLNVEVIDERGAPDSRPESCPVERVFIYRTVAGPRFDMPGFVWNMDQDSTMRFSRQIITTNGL
T1 sequence (Q39255 1-160 partner): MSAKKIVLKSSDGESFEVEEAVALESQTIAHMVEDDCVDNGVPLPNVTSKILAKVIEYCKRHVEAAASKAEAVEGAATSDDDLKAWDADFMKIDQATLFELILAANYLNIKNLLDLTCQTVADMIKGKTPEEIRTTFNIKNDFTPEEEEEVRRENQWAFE
T1 sequence (Q38825 1-243): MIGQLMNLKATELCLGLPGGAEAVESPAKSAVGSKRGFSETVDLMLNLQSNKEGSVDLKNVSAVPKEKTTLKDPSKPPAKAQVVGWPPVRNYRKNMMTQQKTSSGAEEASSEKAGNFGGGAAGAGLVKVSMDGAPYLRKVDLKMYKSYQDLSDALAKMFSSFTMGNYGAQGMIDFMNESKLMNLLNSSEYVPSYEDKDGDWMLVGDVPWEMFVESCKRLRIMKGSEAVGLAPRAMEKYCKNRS

T2: TIR1-IAA7 interaction (Arabidopsis thaliana, UniProt Q38825+Q570C0)
T2 sequence (Q570C0 1-594): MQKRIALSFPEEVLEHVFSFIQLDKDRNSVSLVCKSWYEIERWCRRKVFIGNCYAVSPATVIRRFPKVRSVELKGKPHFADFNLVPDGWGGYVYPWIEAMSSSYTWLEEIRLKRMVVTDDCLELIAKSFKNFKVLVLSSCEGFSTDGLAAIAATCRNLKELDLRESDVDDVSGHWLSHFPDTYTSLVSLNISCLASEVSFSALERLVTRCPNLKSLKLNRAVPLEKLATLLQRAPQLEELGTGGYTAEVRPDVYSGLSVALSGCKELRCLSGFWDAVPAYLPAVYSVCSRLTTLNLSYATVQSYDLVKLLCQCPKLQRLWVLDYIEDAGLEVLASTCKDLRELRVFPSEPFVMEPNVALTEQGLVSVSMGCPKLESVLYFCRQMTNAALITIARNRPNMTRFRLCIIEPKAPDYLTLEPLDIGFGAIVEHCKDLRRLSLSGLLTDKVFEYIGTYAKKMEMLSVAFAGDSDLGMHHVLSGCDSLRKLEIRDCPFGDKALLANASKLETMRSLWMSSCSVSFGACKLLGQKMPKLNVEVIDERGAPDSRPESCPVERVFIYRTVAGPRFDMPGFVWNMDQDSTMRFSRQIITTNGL
T2 sequence (Q38825 1-243): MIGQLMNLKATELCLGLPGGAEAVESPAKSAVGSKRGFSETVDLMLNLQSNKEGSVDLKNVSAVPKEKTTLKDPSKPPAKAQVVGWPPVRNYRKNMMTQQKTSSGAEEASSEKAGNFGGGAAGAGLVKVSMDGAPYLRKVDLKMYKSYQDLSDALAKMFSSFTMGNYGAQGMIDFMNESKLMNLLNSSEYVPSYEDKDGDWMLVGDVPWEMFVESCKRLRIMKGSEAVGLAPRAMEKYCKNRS

T3: TIR1-ASK1 complex (Arabidopsis thaliana, UniProt Q570C0;Q39255)
T3 sequence 1: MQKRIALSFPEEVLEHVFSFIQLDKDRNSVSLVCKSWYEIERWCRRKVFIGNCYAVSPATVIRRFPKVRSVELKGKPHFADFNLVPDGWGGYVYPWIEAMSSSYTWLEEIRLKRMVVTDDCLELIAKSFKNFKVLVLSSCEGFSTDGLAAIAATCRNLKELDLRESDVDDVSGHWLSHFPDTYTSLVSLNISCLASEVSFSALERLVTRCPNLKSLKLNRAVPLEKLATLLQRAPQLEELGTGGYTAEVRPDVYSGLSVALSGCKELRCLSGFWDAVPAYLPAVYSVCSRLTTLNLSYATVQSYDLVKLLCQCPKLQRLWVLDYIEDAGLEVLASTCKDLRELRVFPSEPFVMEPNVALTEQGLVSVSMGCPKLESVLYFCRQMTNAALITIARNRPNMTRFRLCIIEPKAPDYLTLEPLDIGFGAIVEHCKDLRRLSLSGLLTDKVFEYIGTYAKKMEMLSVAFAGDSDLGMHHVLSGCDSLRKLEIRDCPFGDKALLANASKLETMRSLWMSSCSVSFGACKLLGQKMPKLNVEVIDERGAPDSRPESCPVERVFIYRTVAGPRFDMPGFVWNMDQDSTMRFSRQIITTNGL
T3 sequence 2: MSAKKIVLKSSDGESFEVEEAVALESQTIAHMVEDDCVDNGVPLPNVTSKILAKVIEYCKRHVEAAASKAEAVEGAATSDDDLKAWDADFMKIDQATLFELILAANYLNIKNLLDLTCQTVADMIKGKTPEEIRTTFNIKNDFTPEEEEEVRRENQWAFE


Columns and labels:
TIR1-IAA7 = molecular target: T1, TIR1-IAA7; assay: [3H]-IAA radioligand binding; conditions: Ki (Mean ± SEM), TIR1-IAA7, cold competitor vs [3H] IAA
Summary of the method: (§1)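 ASK1-TIR1 or ASK1-AFB5 (0.44 μg, insect cells) with E. coli GST-IAA7 (1:10 molar), >1 h at 4°C in pH 8.0 Tris binding buffer. KD from [³H]-IAA saturation binding. Ki from competition with cold 1-NAA, 2,4-D or picloram against fixed [³H]-IAA (5–100 nM), fitted to a one-site competition model by nonlinear regression. Filter binding with scintillation read-out; triplicates.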

TIR1-IAA7 interaction = molecular target: T2, TIR1-IAA7 interaction; assay: LexA yeast two-hybrid, auxin-induced TIR1-IAA7 interaction; assay type: cell-based; conditions: 50 μM auxins in selective media
AFB5-IAA7 = AFB5-IAA7 (Arabidopsis thaliana, UniProt Q38825+Q9LTX2); assay: [3H]-IAA radioligand binding; conditions: Ki (Mean ± SEM), AFB5-IAA7, cold competitor vs [3H] IAA
Summary of the method: as §1

TIR1-IAA7 DII = TIR1-IAA7 DII (Arabidopsis thaliana, UniProt Q38825+Q570C0, DEL96-243); assay: Surface plasmon resonance, TIR1 over immobilized IAA7 DII peptide; assay type: binding
AFB5-IAA7 DII = AFB5-IAA7 DII (Arabidopsis thaliana, UniProt Q38825+Q9LTX2, DEL96-243); assay: Surface plasmon resonance, AFB5 over immobilized IAA7 DII peptide; assay type: binding; conditions: 50 μM picloram
TIR1-ASK1 complex = molecular target: T3, TIR1-ASK1 complex; assay: SPR

binding result (TIR1-ASK1 complex)	Molecule	Ki (TIR1-IAA7)	TIR1-IAA7 interaction in yeast (β-galactosidase expression) (TIR1-IAA7 interaction)	Ki (AFB5-IAA7)	dissociation of the TIR1-IAA7 DII complex (SPR) (TIR1-IAA7 DII; 50 μM ligand concentration)	TIR1 association with the DII peptide (SPR) (TIR1-IAA7 DII; co-injection of TIR1 with auxin, vs no auxin)	assembly of the AFB5-IAA7 complex (SPR) (AFB5-IAA7 DII)
	Nc1c(Cl)c(Cl)nc(C(=O)O)c1Cl [picloram, 4-amino-3,5,6-trichloro-2-pyridinecarboxylic acid]	3900 ± 910 nM	promoted TIR1-IAA7 interaction, but not to the same extent as IAA	54.9 nM and 54.7 nM	rapid dissociation	enhanced association with the peptide	promotes rapid assembly
binds	Biotin-AKAQVVGWPPVRNYRKN [Biotinylated DII IAA7 peptide (SPR)]						

— article PMC3331960 (Nature chemical biology, 2012)
